Experimental data as given in ChEMBL document CHEMBL1152188, “Alpha-S-GalCer: synthesis and evaluation for iNKT cell stimulation” (Bioorg Med Chem Lett, 2008).
Activity calls are given as the source filed them.

How the values were obtained:
Mus musculus [1] = assay: Activation of iNKT cells in C57BL/6 mouse assessed as cell frequency at 5 or 10 ug, ip by FACS analysis; format: functional, organism-based
Outline: (§1)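 Lipid given intraperitoneally to NOD or C57Bl/6 mice in PBS with […] Tween-20 (200 μg/mL). iNKT cell frequency and intracellular cytokine expression read by flow cytometry (FACS).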

iNKT [2] = assay: Induction of cytokine expression in C57BL/6 mouse iNKT cells at 200 ng/mL after 48 hrs by intracellular staining for IFN-gamma; format: functional, cell-based
Outline: (§2)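 Splenocytes from NOD or C57Bl/6 mice, CFSE-labeled and stimulated in vitro with the glycolipid. Cytokine induction measured by intracellular IFNγ staining at 24 and 48 h.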

iNKT [3] = assay: Induction of cell proliferation in C57BL/6 mouse iNKT cells at 100 ng/mL after 48 hrs by CFSE dilution; format: functional, cell-based
Outline: (§3)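 Splenocytes isolated from NOD or C57Bl/6 mice, labeled with CFSE and stimulated with the glycolipid in vitro. Proliferation read as CFSE dilution at 24 and 48 h.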

iNKT [4] = assay: Induction of cell proliferation in NOD mouse iNKT cells at 100 ng/mL after 24 hrs by CFSE dilution; format: functional, cell-based; outline: as §3
iNKT [5] = assay: Induction of cell proliferation in NOD mouse iNKT cells at 200 ng/mL after 48 hrs by CFSE dilution; format: functional, cell-based; outline: as §3
Mus musculus [6] = assay: Activation of iNKT cells in NOD mouse assessed as cell frequency at 5 or 10 ug, ip by FACS analysis; format: functional, organism-based; outline: as §1
iNKT [7] = assay: Induction of cell proliferation in NOD mouse iNKT cells at 200 ng/mL after 24 hrs by CFSE dilution; format: functional, cell-based; outline: as §3
iNKT [8] = assay: Induction of cytokine expression in C57BL/6 mouse iNKT cells at 100 ng/mL after 48 hrs by intracellular staining for IFN-gamma; format: functional, cell-based; outline: as §2
iNKT [9] = assay: Induction of cell proliferation in C57BL/6 mouse iNKT cells at 200 ng/mL after 24 hrs by CFSE dilution; format: functional, cell-based; outline: as §3
iNKT [10] = assay: Induction of cell proliferation in C57BL/6 mouse iNKT cells at 200 ng/mL after 48 hrs by CFSE dilution; format: functional, cell-based; outline: as §3
iNKT [11] = assay: Induction of cytokine expression in C57BL/6 mouse iNKT cells at 100 ng/mL after 24 hrs by intracellular staining for IFN-gamma; format: functional, cell-based; outline: as §2
iNKT [12] = assay: Induction of cytokine expression in NOD mouse iNKT cells at 100 ng/mL after 48 hrs by intracellular staining for IFN-gamma; format: functional, cell-based; outline: as §2
iNKT [13] = assay: Induction of cell proliferation in C57BL/6 mouse iNKT cells at 100 ng/mL after 24 hrs by CFSE dilution; format: functional, cell-based; outline: as §3
Mus musculus [14] = assay: Activation of iNKT cells in NOD mouse assessed as intracellular cytokine expression at 5 or 10 ug, ip by FACS analysis; format: functional, organism-based; outline: as §1
iNKT [15] = assay: Induction of cell proliferation in NOD mouse iNKT cells at 100 ng/mL after 48 hrs by CFSE dilution; format: functional, cell-based; outline: as §3
iNKT [16] = assay: Induction of cytokine expression in NOD mouse iNKT cells at 100 ng/mL after 24 hrs by intracellular staining for IFN-gamma; format: functional, cell-based; outline: as §2
iNKT [17] = assay: Induction of cytokine expression in NOD mouse iNKT cells at 200 ng/mL after 24 hrs by intracellular staining for IFN-gamma; format: functional, cell-based; outline: as §2
iNKT [18] = assay: Induction of cytokine expression in C57BL/6 mouse iNKT cells at 200 ng/mL after 24 hrs by intracellular staining for IFN-gamma; format: functional, cell-based; outline: as §2
iNKT [19] = assay: Induction of cytokine expression in NOD mouse iNKT cells at 200 ng/mL after 48 hrs by intracellular staining for IFN-gamma; format: functional, cell-based; outline: as §2
Mus musculus [20] = assay: Activation of iNKT cells in C57BL/6 mouse assessed as intracellular cytokine expression at 5 or 10 ug, ip by FACS analysis; format: functional, organism-based; outline: as §1

Measured: Activity

CCCCCCCCCCCCCCCCCCCCCCCCCC(=O)N[C@@H](CS[C@H]1O[C@H](CO)[C@H](O)[C@H](O)[C@H]1O)[C@H](O)[C@H](O)CCCCCCCCCCCCCC
inactive: all assays above
